Source: PubChem
Sampled rows, rich in hits. Any-hit rate of the full collection: about 3.8%.
GPR7 antag = human neuropeptides B/W receptor 1 antagonism | inhibition, % at 4.4 µM | P48145 | hit rate 1.1% among 290,000 | GPR7-expressing cells, fluorescence antagonist assay; in the data active means inhibition above about 16%, passing the limit was not always enough;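 further: cells stimulated with the agonist NPW; 0% = agonist with vehicle and 100% = vehicle without agonist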
CHO parental Ca = counter-screen: ATP calcium response change in parental CHO cells | hit rate 0.63% among 330,000 | parental CHO-K1, ATP-induced calcium, Fluo-8 fluorescence | AID 463079 | inhibition, % at 5.6 µM;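 active means inhibition above that plate's mean sample inhibition plus 3 SD, cut at about 26% in these data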;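 further: 0% = ATP-challenged DMSO wells and 100% = DMSO wells without ATP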
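Material – parental CHO cells · Reagent – ATP stimulus · Compound – single nominal dose of 5.6 µM per compound · Detection – Fluo-8 fluorescence · Read-out basis – percent inhibition of calcium signal · Controls – ATP-challenged DMSO wells low, unchallenged DMSO wells high · Repeats – no replicates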
OX1R antag-1 = blocks the human orexin 1 receptor; inhibition, % at 5 µM; O43613; hit rate 0.43% among 330,000; CHO/OX1R cells, Fluo-8 calcium fluorescence, orexin A;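 active means inhibition above its plate's threshold, mean inhibition of all tested compounds on the plate plus 3 SD, cut at about 37% in these data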;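 further: 0% = orexin A challenge wells and 100% = SB-334867-A antagonist wells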
Target sequence (O43613 whole entry, looked up): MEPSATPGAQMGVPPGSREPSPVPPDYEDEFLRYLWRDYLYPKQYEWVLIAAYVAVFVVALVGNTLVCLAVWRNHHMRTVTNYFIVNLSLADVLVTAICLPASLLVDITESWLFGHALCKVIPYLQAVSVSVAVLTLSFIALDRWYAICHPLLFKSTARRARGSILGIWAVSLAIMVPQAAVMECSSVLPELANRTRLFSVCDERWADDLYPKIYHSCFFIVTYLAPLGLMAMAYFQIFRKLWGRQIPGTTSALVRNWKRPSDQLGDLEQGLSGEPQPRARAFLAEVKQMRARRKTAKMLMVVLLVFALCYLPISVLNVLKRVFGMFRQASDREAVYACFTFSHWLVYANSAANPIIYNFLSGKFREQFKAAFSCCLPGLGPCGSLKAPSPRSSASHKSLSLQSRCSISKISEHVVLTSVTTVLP
OX1R antag-2 = OX1R (human) antagonism. OX1R-expressing cells, FRET antagonist read-out. inhibition, % at 6.6 µM. hit rate 1.8% among 330,000. AID 485270; in the data active means inhibition mostly above about 38%, no sharp cut-off; inactive means mostly below about 40%;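 further: 0% = agonist challenge alone and 100% = reference antagonist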
MPTP inh = inhibitors of mitochondrial permeability transition pore; isolated mouse mitochondria, Ca2+ swelling absorbance, 30 min; inhibition, % at 10 µM; hit rate 1.4% among 360,000; AID 602449;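 active means inhibition of 50% or more, scaled per plate between neutral and stimulator controls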;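 further: 0% = DMSO wells given calcium and 100% = 1 mM EGTA wells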
OX1R HTRF confirm = OX1R (human) antagonism, HTRF confirmed; OX1R-expressing cells, HTRF antagonist assay; inhibition, % at 6.6 µM; AID 492964; shares compounds with OX1R antag-2; hit rate 49% among 1,800; in the data active means inhibition above about 55%;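 further: CHO cells expressing OX1R stimulated with orexin A at about EC80; 0% = agonist challenge alone and 100% = reference antagonist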
CHO-K1 HTRF = counter-screen for OX1R antagonists: effect in parental CHO-K1 cells; shares compounds with OX1R antag-2; HTRF counterscreen; inhibition, % at 6.6 µM; hit rate 48% among 1,800; in the data active means inhibition above about 17%;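 further: 0% = agonist challenge with vehicle and 100% = vehicle alone without agonist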
The depositor's hits bear a star.

How did CCNC(=O)c1ccc2c(c1)S(=O)(=O)c1ccccc1C2=O do in these assays?
GPR7 antag: -14; CHO parental Ca: -21; OX1R antag-1: -16; OX1R antag-2: 189*; MPTP inh: -2; OX1R HTRF confirm: 49; CHO-K1 HTRF: 67*

How did COc1ccc(-n2c(N)c(C(=O)Nc3c(C)n(C)n(-c4ccccc4)c3=O)c3nc4ccccc4nc32)cc1 do in these assays?
GPR7 antag: -5; CHO parental Ca: -24; OX1R antag-1: -24; OX1R antag-2: 1; MPTP inh: 4

How did COc1ccc([N+](=O)[O-])cc1N(CC(O)CN1C(=O)NC(C)(C)C1=O)S(=O)(=O)c1ccc(C)cc1 (configuration not stated) do in these assays?
MPTP inh: 1

What do the screens show for `COCc1nnc(NC(=O)c2cc(C(=O)OC)cc([N+](=O)[O-])c2)s1`?
GPR7 antag: -11; CHO parental Ca: -4; OX1R antag-1: -8; OX1R antag-2: 90*; MPTP inh: 0; OX1R HTRF confirm: 42; CHO-K1 HTRF: 46*

How did COc1ccc(CNCCC(c2ccc(OC(C)C)cc2)C(C)C)cc1OC (configuration not stated) do in these assays?
GPR7 antag: 19; CHO parental Ca: -14; OX1R antag-1: -34; OX1R antag-2: -1; MPTP inh: 8

Results for Cn1c(COc2ccccc2)nnc1SCC(=O)NC1CCCC1 ?
GPR7 antag: 5; CHO parental Ca: -2; OX1R antag-1: 19; OX1R antag-2: 17; MPTP inh: 1

Results for Cc1cc(F)ccc1NCc1cc2c(cc1[N+](=O)[O-])OCO2 ?
GPR7 antag: -12; CHO parental Ca: -21; OX1R antag-1: -16; OX1R antag-2: 85*; MPTP inh: 1; OX1R HTRF confirm: 29; CHO-K1 HTRF: 21*

Results for Cc1cccc(NS(=O)(=O)c2cccc3nsnc23)c1 ?
GPR7 antag: 4; CHO parental Ca: 7; OX1R antag-1: -4; OX1R antag-2: 31; MPTP inh: 0

What do the screens show for `NC(=O)c1ccsc1NC(=O)CSc1nc2ccccc2c(=O)n1CCCO`?
GPR7 antag: 1; CHO parental Ca: -6; OX1R antag-1: 0; OX1R antag-2: 39; MPTP inh: 0

What do the screens show for `CN(C)c1ccc(CNc2ccc3c(c2)ncn3C(C)(C)C)cc1`?
GPR7 antag: 11; CHO parental Ca: -2; OX1R antag-1: -22; OX1R antag-2: 1; MPTP inh: 1

What do the screens show for `COC(=O)c1c(NC(=O)c2ccccc2)sc(C(N)=O)c1C`?
GPR7 antag: -6; CHO parental Ca: -1; OX1R antag-1: -2; OX1R antag-2: 95*; MPTP inh: 0; OX1R HTRF confirm: 32; CHO-K1 HTRF: -1

What do the screens show for `CN(CC(=O)Nc1ccc(Cl)cc1)CC(=O)N1CCc2ccccc21`?
MPTP inh: -2

Results for CS(=O)(=O)c1ccc(S(=O)CC(=O)Oc2ccc(Cl)cc2)c([N+](=O)[O-])c1 (configuration not stated) ?
GPR7 antag: -11; CHO parental Ca: -10; OX1R antag-1: -6; OX1R antag-2: 116*; OX1R HTRF confirm: 40; CHO-K1 HTRF: 38*

What do the screens show for `COc1ccc(C(=O)c2ccccc2)c2c(O)ccc(C(=O)c3ccccc3)c12`?
GPR7 antag: -5; CHO parental Ca: 6; OX1R antag-1: 18; OX1R antag-2: 104*; MPTP inh: 38; OX1R HTRF confirm: 60*; CHO-K1 HTRF: 6

How did COc1ccc(C(=O)COC(=O)/C=C/c2ccccc2)cc1 do in these assays?
GPR7 antag: -5; CHO parental Ca: -2; OX1R antag-1: -10; OX1R antag-2: 22; MPTP inh: -2

How did CCNC(=O)COC(=O)c1csc2c1CCCC2 do in these assays?
GPR7 antag: -4; CHO parental Ca: -5; OX1R antag-1: -19; OX1R antag-2: 18; MPTP inh: 0

Results for CNc1nc(N2CCc3ccccc32)ncc1F ?
GPR7 antag: -3; CHO parental Ca: -11; OX1R antag-1: 4; OX1R antag-2: 89*; MPTP inh: 1; OX1R HTRF confirm: 83*; CHO-K1 HTRF: 2

What do the screens show for `COCC(C)NC(=O)c1ccc2c(c1)S(=O)(=O)c1ccccc1C2=O` (configuration not stated)?
GPR7 antag: -20; CHO parental Ca: -4; OX1R antag-1: -4; OX1R antag-2: 109*; MPTP inh: -2; OX1R HTRF confirm: 50; CHO-K1 HTRF: 55*

Results for CCCNC(=S)N1CCC(C(=O)c2ccc3c(c2)OCCO3)CC1 ?
GPR7 antag: 4; CHO parental Ca: -16; OX1R antag-1: -7; OX1R antag-2: 20; MPTP inh: 4

How did COc1ccc2nc(NC(=O)c3cccnc3SC)sc2c1 do in these assays?
GPR7 antag: 1; CHO parental Ca: -11; OX1R antag-1: 12; OX1R antag-2: 88*; MPTP inh: 1; OX1R HTRF confirm: 77*; CHO-K1 HTRF: 10

What do the screens show for `COC(=O)C1(C(=O)OC)C[C@H](/C=C/c2ccccc2)N(Cc2ccccc2OC)[C@@H]1c1ccccc1`?
MPTP inh: 2

What do the screens show for `Cc1c(C)n(C)c2ccc(C(=O)Nc3cccc4ccccc34)cc12`?
GPR7 antag: -9; CHO parental Ca: -17; OX1R antag-1: 10; OX1R antag-2: 85*; MPTP inh: 5; OX1R HTRF confirm: 77*; CHO-K1 HTRF: 10

Results for Cc1ccccc1NC(=O)N1CCN(c2ncccn2)CC1 ?
GPR7 antag: 1; CHO parental Ca: 0; OX1R antag-1: -14; OX1R antag-2: 5; MPTP inh: 0

Results for NS(=O)(=O)c1ccc(Nc2ccc([N+](=O)[O-])c3nonc23)cc1 ?
GPR7 antag: 8; CHO parental Ca: 4; OX1R antag-1: -2; OX1R antag-2: 132*; MPTP inh: 8; OX1R HTRF confirm: 50; CHO-K1 HTRF: 63*

How did c1ccc2nc3c(nc2c1)[nH]c1ccccc13 do in these assays?
GPR7 antag: -1; CHO parental Ca: 4; OX1R antag-1: -3; OX1R antag-2: 82*; MPTP inh: -1; OX1R HTRF confirm: 72*; CHO-K1 HTRF: -1

Results for COc1ccc(C(C)(C)C)cc1NC(=O)C1CC(=O)N(C2CCCC2)C1 (configuration not stated) ?
CHO parental Ca: -13; OX1R antag-1: -5; OX1R antag-2: 1; MPTP inh: 1

What do the screens show for `O=[N+]([O-])c1cccc(-c2nc(-c3ccncc3)no2)c1`?
GPR7 antag: -9; CHO parental Ca: 0; OX1R antag-1: 5; OX1R antag-2: 113*; MPTP inh: 2; OX1R HTRF confirm: 36; CHO-K1 HTRF: 42*

What do the screens show for `O=C(NCc1ccc2c(c1)OCO2)C(=O)NCC1OCCN1S(=O)(=O)c1ccc(Cl)cc1` (configuration not stated)?
GPR7 antag: 3; CHO parental Ca: -14; OX1R antag-1: -30; OX1R antag-2: 8; MPTP inh: 1

How did Cc1ccc2c(ccc[n+]2CC(=O)c2ccccc2)c1 do in these assays?
GPR7 antag: 1; CHO parental Ca: -8; OX1R antag-1: -15; OX1R antag-2: 84*; MPTP inh: 0; OX1R HTRF confirm: 39; CHO-K1 HTRF: 40*
